# According to ChEMBL document CHEMBL1150160, “New scalarane class sesterterpenes from an Indonesian sponge, Phyllospongia sp” (2002):
# System: KB
# Experiment: Cytotoxicity against human KB cells at 10 ug/mL
# Type: functional
# Outline: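 KB cell growth was measured in the presence of test material at 10 μg/mL. Values are given as percent inhibition of growth.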
row,SMILES,inhibition at 10 µg/mL
1,CO[C@](C(=O)O[C@H]1C[C@H]2[C@]3(C)CC[C@H]4C(C)(C)CCC[C@]4(C)[C@H]3C[C@H](OC(C)=O)[C@]2(C)[C@@H](C=O)[C@@H]1C(C)=O)(c1ccccc1)C(F)(F)F,30%
2,CC(=O)O[C@H]1C[C@@H]2[C@@]3(C)CCCC(C)(C)[C@@H]3CC[C@@]2(C)[C@@H]2C[C@H](O)[C@@H]3[C@H]([C@H](O)O[C@H]3C)[C@@]12C,30%
3,CO[C@@H]1O[C@@H](C)[C@H]2[C@H]1[C@@]1(C)[C@@H](OC(C)=O)C[C@@H]3[C@@]4(C)CCCC(C)(C)[C@@H]4CC[C@@]3(C)[C@@H]1C[C@@H]2O,30%
4,CC[C@@]1(C)CCC[C@]2(C)[C@H]3C[C@H](OC(C)=O)[C@]4(C)[C@H]5[C@@H](OC)O[C@@H](C)[C@@H]5[C@@H](O)C[C@H]4[C@]3(C)CC[C@@H]12,30%
5,CC(=O)O[C@H]1C[C@H]2[C@@](C)(CC[C@H]3C(C)(C)CCC[C@]23C)[C@@H]2C[C@H](O)[C@@H](C(C)=O)C[C@]21C,30%
6,CC[C@@]1(C)CCC[C@]2(C)[C@H]3C[C@H](OC(C)=O)[C@]4(C)C[C@H](C(C)=O)[C@@H](O)C[C@H]4[C@]3(C)CC[C@@H]12,30%
7,CC(=O)O[C@H]1C[C@H]2[C@]3(C)CC[C@H]4C(C)(C)CCC[C@]4(C)[C@H]3C[C@H](OC(C)=O)[C@]2(C)[C@@H](C=O)[C@@H]1C(C)=O,30%
8,CO[C@H]1O[C@@H](C)[C@H]2[C@H]1[C@@]1(C)[C@@H](OC(C)=O)C[C@@H]3[C@@]4(C)CCCC(C)(C)[C@@H]4CC[C@@]3(C)[C@@H]1C[C@@H]2O,30%
9,CC[C@@]1(C)CCC[C@]2(C)[C@H]3C[C@H](OC(C)=O)[C@]4(C)[C@@H](C=O)[C@H](C(C)=O)[C@@H](O)C[C@H]4[C@]3(C)CC[C@@H]12,30%
10,CC[C@@]1(C)CCC[C@]2(C)[C@H]3C[C@H](OC(C)=O)[C@]4(C)[C@@H]5[C@H]([C@H](C)O[C@H]5O)[C@@H](O)C[C@H]4[C@]3(C)CC[C@@H]12,30%
11,CO[C@@H]1O[C@](C)(OC)[C@H]2[C@H]1[C@@]1(C)[C@@H](OC(C)=O)C[C@@H]3[C@@]4(C)CCCC(C)(C)[C@@H]4CC[C@@]3(C)[C@@H]1C[C@@H]2O,30%
12,CO[C@@](C(=O)O[C@H]1C[C@H]2[C@]3(C)CC[C@H]4C(C)(C)CCC[C@]4(C)[C@H]3C[C@H](OC(C)=O)[C@]2(C)[C@@H](C=O)[C@@H]1C(C)=O)(c1ccccc1)C(F)(F)F,30%
13,CC(=O)O[C@@H]1O[C@@H](C)[C@H]2[C@H]1[C@@]1(C)[C@@H](OC(C)=O)C[C@@H]3[C@@]4(C)CCCC(C)(C)[C@@H]4CC[C@@]3(C)[C@@H]1C[C@@H]2OC(C)=O,30%
14,CC[C@@]1(C)CCC[C@]2(C)[C@H]3C[C@H](OC(C)=O)[C@]4(C)[C@H]5[C@H](OC)O[C@@H](C)[C@@H]5[C@@H](O)C[C@H]4[C@]3(C)CC[C@@H]12,30%
15,CC(=O)O[C@H]1C[C@@H]2[C@@]3(C)CCCC(C)(C)[C@@H]3CC[C@@]2(C)[C@@H]2C[C@H](O)[C@@H](C(C)=O)[C@H](C=O)[C@@]12C,30%
16,CC(=O)O[C@H]1C[C@@H]2[C@@]3(C)CCCC(C)(C)[C@@H]3CC[C@@]2(C)[C@@H]2C[C@H](O)[C@@H](C(C)=O)[C@H](O)[C@@]12C,30%
